Screening results deposited in PubChem BioAssay by several laboratories.
MT stabilizer – microtubule stabilizers in HeLa cells, primary screen, imaging, high-content imaging; % tubulin-high responders, % at 10 µM; AID 2205, 2009; hit rate 0.83% among 200,000; HeLa tubulin immunostaining HCS, 24 h; share of cells brighter than vehicle mean+2SD;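 active = plate Z-score above 3 for both tubulin-high and condensed-nucleus cell shares, with cell loss under 80%, at 10 µM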;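 note: anti alpha tubulin signal scored within the nucleus-defined area of each cell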
Autophagy HCS – autophagy modulators in MEF cells, primary screen, imaging, high-content, MEF GFP-LC3 | hit rate 0.98% among 190,000 | MEF GFP-LC3 puncta imaging; test concentration mostly 10 µM | calls only at 10 µM (by protocol);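 active = percentage of spot-positive cells more than 3 SD above its plate mean, without a fluorescence outlier flag or 80% toxicity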;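 note: spot-positive cell cutoff set from DMSO-treated cells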
bCat nuc transl – modulators of beta-catenin nuclear translocation, primary screen, imaging, HeLa cells, immunofluorescence, high-content | nuclear translocation activity, % at 5 µM | hit rate 0.3% among 190,000 | AID 1665, 2009;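 active = nuclear translocation activity above 50% at 5 µM, with a well cell count of 50 or more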;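 note: per-cell ratio of nuclear to cytoplasmic median beta-catenin stain intensity; plate controls were DMSO negative control for no effect and GSK-3 inhibitor IX positive control for full effect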
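Test system: human HeLa cell line; Doses: 5 µM primary, 0.02–20 µM confirmation; Incubation: 24 h compound exposure, 37°C; Detection: beta-catenin immunofluorescence imaging with DAPI; Read-out: beta-catenin nuclear/cytoplasmic ratio, % activation.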
Dynein cargo inh – inhibitors of GR-EGFP nuclear translocation, primary screen, dynein cargo transport inhibitor project, imaging, high-content, 3617.4 mouse cells | z-score, hits read low | AID 1381, 2008 | test concentration mostly 20 µM; stimulated with dexamethasone, 1 µM; active compounds read low | hit rate 0.47% among 220,000;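 active = plate z-score of nuclear minus cytoplasmic receptor signal below a set negative limit, without overly bright fluorescence or cell loss, cut at about -3.5 in these data, passing the limit was not always enough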;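 note: z-score of nuclear minus cytoplasmic ring GR-EGFP intensity difference per well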
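Schedule: 48 h induction, then 1 h compound, then 30 min agonist, 37 °C. Buffer or medium: tetracycline-free induction medium containing charcoal-stripped FBS. Reagent: 1.0 µM final dexamethasone stimulus. Evaluation: nuclear versus cytoplasmic GR-EGFP signal, averaged per well. Signal: high-content fluorescence imaging after fixation.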
CHOP inhibitor – inhibitors of CHOP promoter induction, primary screen, cell-based, unfolded protein response, luciferase reporter. CHO-K1 CHOP-promoter luciferase, tunicamycin-induced, 15-18 h. inhibition, % at 10 µM. hit rate 3.8% among 220,000. AID 2732, 2010;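 active = compounds that reduced the stress-induced luciferase reporter signal by more than about 70% of percent inhibition, limit read from the data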;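 note: 0% = tunicamycin plus vehicle and 100% = wells without tunicamycin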
Lmaj promast – Leishmania major promastigote growth inhibition, primary screen; hit rate 9% among 200,000; AID 1063, 2008; inhibition, % at 10 µM; Leishmania major promastigotes, resazurin fluorescence viability; in the data active = inhibition above about 50%;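 note: promastigotes grown with compound for 44 hours at 28 °C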
* = called active by the depositor; i = inactive; · = no result shown; + = active, no number. Sampled rows, rich in hits. Any-hit rate of the full collection: about 12%.

SMILES | MT stabilizer | Autophagy HCS | bCat nuc transl | Dynein cargo inh | CHOP inhibitor | Lmaj promast
CCn1nnnc1NCc1cccn1C | 3 | i | -3 | 0.83 | -3 | -5
COc1ccccc1/C=C/C(=O)c1ccc(NC(C)=O)cc1 | 5 | i | 43 | 0.61 | -160 | 100*
CCNC(=O)CON=C1c2ccccc2-c2ccccc21 | 2 | + | -3 | -0.053 | 17 | 0
Cc1nc(N2CCCCC2)c2c(C)c(C(=O)Nc3cccc(C(F)(F)F)c3)sc2n1 | 1 | i | 1 | -0.21 | 35 | 62*
CCCCCCCCCCCCCCCCCC(=O)NCC(COP(=O)([O-])OCC[N+](C)(C)C)OCC (centres undefined) | · | · | · | · | -18 | ·
CSc1cccc(CN2CCN(CCc3ccccc3)C(CCO)C2)c1 (centres undefined) | 4 | i | 2 | 0.34 | 24 | 88*
O=C1CC(N2CCN(C/C=C/c3ccccc3)CC2)C(=O)N1Cc1cccs1 (centres undefined) | 4 | i | 1 | -0.19 | 57 | 89*
O=C(CSc1nc2ccccc2s1)N/N=C/c1cc([N+](=O)[O-])ccc1O | · | · | 0 | 2.9 | -14 | ·
O=C(CSc1nnc(CCCOc2ccc(Cl)cc2Cl)o1)Nc1ccc(C(=O)O)cc1 | 3 | i | · | -0.41 | 23 | -4
Cc1cc(C)cc(N(C(=O)CCC(=O)Nc2cc(C)on2)C(C(=O)NC2CCCC2)c2ccco2)c1 (centres undefined) | 2 | i | -1 | -0.035 | 19 | 88*
S=c1[nH]nc(-c2ccccn2)n1/N=C/c1ccc(Br)s1 | 6 | i | -4 | 1.3 | 4 | -2
N#CCCN(C(=O)CSc1ccc2c(c1)OCCO2)c1ccc(F)cc1 | 2 | i | · | -1.2 | 19 | 87*
Cc1cc(/C=C2/SC(=O)NC2=O)c(C)n1-c1ccc(N2CCOCC2)cc1 | 2 | i | -1 | 0.39 | 57 | 57*
O=C(Nc1ccccc1C(F)(F)F)c1ccc(CN2CCC(Cc3ccccc3)CC2)cc1 | 3 | i | -1 | 4 | 60 | 64*
NC(=O)COC(=O)CNC(=O)c1sc2ccccc2c1Cl | 4 | i | -2 | -0.84 | 0 | 3
CC1CC(C)CN(C(=O)c2cc3cc(Br)cc(Br)c3o2)C1 (centres undefined) | 3 | i | 12 | -0.19 | 39 | 90*
Cc1cccc(C)c1NC(=O)CNc1ncnc2sc(C)c(C)c12 | 2 | i | -1 | 3.3 | 11 | 7
O=C(c1cccs1)N1CCN(Cc2ccccc2)CC1 | 2 | i | 3 | -0.14 | 11 | -9
COc1cccc(N2CCN(C(=O)CCCCCNc3nc(=S)[nH]c4ccccc34)CC2)c1 | 7 | i | 0 | -0.87 | 13 | 74*
CC1CCN(CC(O)COC2CCC(C(C)(C)C)CC2)CC1 (centres undefined) | 2 | i | -2 | 0.19 | 38 | 92*
COc1ccc(NC(=O)CC2C(=O)N(c3ccc(Cl)cc3)C(=S)N2CCc2ccncc2)cc1 (centres undefined) | 2 | i | · | 1.2 | 93* | 7
COCCn1c(SCC(=O)N2CCc3ccccc3C2)nc2cc(Cl)ccc2c1=O | 2 | i | 1 | -0.31 | 42 | 60*
COc1ccc(/C=C2\N=C(c3ccccc3Cl)NC2=O)cc1 | · | · | 1 | 0.27 | 2 | ·
O=C(c1ccccc1)c1ccc(N2CCNCC2)cc1 | 2 | i | 0 | -0.55 | 6 | 75*
CCN(CC)S(=O)(=O)c1cccc(NC2=NCCCCC2)c1 | · | · | 1 | -0.48 | 4 | ·
Cc1ccc(S(=O)(=O)N(C)C)cc1NC(=O)c1cccnc1Oc1ccccc1 | · | · | 6 | -0.89 | 12 | ·
CC(C)c1ccc(/C=N/NC(=O)c2c(Cl)cnn2C)cc1 | 5 | i | 0 | 0.16 | 0 | 0
CC1CCCN(Cc2csc(N)n2)C1 (centres undefined) | 4 | i | -7 | -0.26 | 47 | -7
